Reference: ChEMBL document CHEMBL6177921, “Enhancing the antimycobacterial efficacy of pyridine-4-carbohydrazide: linkage to additional antimicrobial agents via oxocarboxylic acids” (RSC Med Chem, 2025)
≈ marks a conversion by molar mass, not a printed value.

Columns and labels:
Candida tropicalis [1] = experiment: Antifungal activity against Candida tropicalis CCM 8264 measured after 24 to 48 hrs by microdilution broth method; assay type: functional; settings: time 24-48 hrs
How it was run: (§1)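 Yeast broth microdilution per EUCAST, slightly modified. Medium was RPMI-1640 with 2% glucose, MOPS-buffered to pH 7.0. Compounds were tested at 0.98–500 μM with final DMSO ≤1.0% (v/v). Inoculum came from 18–24 h cultures, final ~1–5 × 10^5 CFU mL−1. Plates were incubated statically, dark and humidified, at 35 ± 2 °C. MIC was read visually at 24 and 48 h (no visible growth).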

Aspergillus fumigatus = experiment: Antifungal activity against Aspergillus fumigatus ATCC 204305 measured after 24 to 48 hrs by microdilution broth method; assay type: functional; settings: time 24-48 hrs
How it was run: (§2)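 Filamentous fungi tested by broth microdilution per EUCAST with minor changes. Compounds were tested at 0.98–500 μM with final DMSO ≤1.0% (v/v). Plates were incubated statically, dark and humidified, at 35 ± 2 °C for 24 and 48 h. MIC was the lowest concentration showing no visible growth.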

Candida tropicalis [2] = experiment: Antifungal activity against Candida tropicalis ATCC 750 measured after 24 to 48 hrs by microdilution broth method; assay type: functional; settings: time 24-48 hrs; how it was run: as §1
Candida parapsilosis [3] = experiment: Antifungal activity against Candida parapsilosis CCM 8260 measured after 24 to 48 hrs by microdilution broth method; assay type: functional; settings: Lodderomyces parapsilosis, time 24-48 hrs; how it was run: as §1
Mycobacterium kansasii [4] = experiment: Antimycobacterial activity against INH/RIF/rifabutin/OFX/EMB Mycobacterium kansasii CNCTC 6509/96 clinical isolate assessed as bacterial growth inhibition incubated for 7 days by two-fold serial dilution method; assay type: functional; settings: CNCTC 6509/96, 168 h, time 7 day
How it was run: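 Šula's liquid semisynthetic medium; M. kansasii clinical isolate 6509/96 used at stock dilution 10−4, final ~1.5 × 10^5 CFU mL−1. Two-fold dilutions ran 1000–1 μM with final DMSO 1.0% (v/v). MIC was read visually as complete growth inhibition after 7, 14 and 21 days.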

Candida albicans [5] = experiment: Antifungal activity against Candida albicans ATCC 24443 measured after 24 to 48 hrs by microdilution broth method; assay type: functional; settings: time 24-48 hrs; how it was run: as §1
Mycobacterium avium [6] = experiment: Antimycobacterial activity against INH/RIF/rifabutin/OFX/EMB resistant Mycobacterium avium CNCTC 330/88 assessed as bacterial growth inhibition incubated for 21 days by two-fold serial dilution method; assay type: functional; settings: CNCTC 330/88, 504 h, time 21 day
How it was run: (§3)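 M. avium CNCTC 330/88 (stock suspension dilution 10−5) grown in Šula's semisynthetic liquid medium; two-fold serial dilutions 1000 to 1 μM from DMSO stocks (final DMSO 1.0% v/v); final load 1.5 × 10^5 CFU mL−1; MIC read visually as lowest concentration giving complete growth inhibition after 14 and 21 days.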

Pichia kudriavzevii [7] = experiment: Antifungal activity against Candida krusei CCM 8271 measured after 24 to 48 hrs by microdilution broth method; assay type: functional; settings: time 24-48 hrs; how it was run: as §1
Mycobacterium avium [8] = experiment: Antimycobacterial activity against INH/RIF/rifabutin/OFX/EMB resistant Mycobacterium avium CNCTC 330/88 assessed as bacterial growth inhibition incubated for 14 days by two-fold serial dilution method; assay type: functional; settings: CNCTC 330/88, 336 h, time 14 day; how it was run: as §3
Aspergillus flavus = experiment: Antifungal activity against Aspergillus flavus CCM 8363 measured after 24 to 48 hrs by microdilution broth method; assay type: functional; settings: time 24-48 hrs; how it was run: as §2
[9] = tested on: Mycobacterium tuberculosis; experiment: Antimycobacterial activity against Mycobacterium tuberculosis H37Rv CNCTC 331/88 assessed as bacterial growth inhibition incubated for 21 days by two fold serial dilution method; assay type: functional; settings: H37Rv CNCTC 331/88, 504 h, time 21 day
Mycobacterium kansasii [10] = experiment: Antimycobacterial activity against multi-drug resistant Mycobacterium kansasii CNCTC 6509/96 clinical isolate assessed as bacterial growth inhibition incubated for 14 days by two-fold serial dilution method; assay type: functional; settings: CNCTC 6509/96, 336 h, time 14 day
How it was run: (§4)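 M. kansasii clinical isolate 6509/96 (stock dilution 10−4) in Šula's semisynthetic liquid medium; two-fold serial dilutions 1000 to 1 μM, DMSO final 1.0% v/v; final load 1.5 × 10^5 CFU mL−1; MIC read visually as complete growth inhibition at 7, 14 and 21 days.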

[11] = tested on: Trichophyton interdigitale; experiment: Antifungal activity against Trichophyton interdigitale ATCC 9533 measured after 24 to 48 hrs by microdilution broth method; assay type: functional; settings: time 24-48 hrs
[12] = tested on: Mycobacterium tuberculosis; experiment: Antimycobacterial activity against multidrug sensitive Mycobacterium tuberculosis H37Rv CNCTC 331/88 assessed as bacterial growth inhibition incubated for 14 days by two-fold serial dilution method; assay type: functional; settings: H37Rv CNCTC 331/88, 336 h, time 14 day
Lichtheimia corymbifera = experiment: Antifungal activity against Lichtheimia corymbifera CCM 8077 measured after 24 to 48 hrs by microdilution broth method; assay type: functional; settings: time 24-48 hrs; how it was run: as §2
[13] = tested on: Trichophyton interdigitale; experiment: Antifungal activity against Trichophyton interdigitale CCM 8377 measured after 24 to 48 hrs by microdilution broth method; assay type: functional; settings: time 24-48 hrs
Candida parapsilosis [14] = experiment: Antifungal activity against Candida parapsilosis ATCC 22019 measured after 24 to 48 hrs by microdilution broth method; assay type: functional; settings: Lodderomyces parapsilosis, time 24-48 hrs; how it was run: as §1
Candida albicans [15] = experiment: Antifungal activity against Candida albicans CCM 8320 measured after 24 to 48 hrs by microdilution broth method; assay type: functional; settings: time 24-48 hrs; how it was run: as §1
Mycobacterium kansasii [16] = experiment: Antimycobacterial activity against multi-drug resistant Mycobacterium kansasii clinical isolate CNCTC 6509/96 assessed as bacterial growth inhibition incubated for 21 days by two-fold serial dilution method; assay type: functional; settings: CNCTC 6509/96, 504 h, time 21 day; how it was run: as §4
Pichia kudriavzevii [17] = experiment: Antifungal activity against Candida krusei ATCC 6258 measured after 24 to 48 hrs by microdilution broth method; assay type: functional; settings: time 24-48 hrs; how it was run: as §1
[18] = Hemolytic activity in human Red blood cells assessed as effect of lipid bilayer membrane incubated for 1 hr by absorbance based spectrophotometric analysis; assay type: toxicity, cell-based; settings: erythrocyte
How it was run: (§5)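 Human erythrocyte suspension mixed 1:1 with compound in Hartmann's solution at final 125 μM, final DMSO 1.0% (v/v), 37 °C for 1 h. After centrifugation, released haemoglobin in the supernatant was read at 405 nm. Negative control was hRBCs with 1.0% DMSO; positive control was hRBCs sonicated for 1 min.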

Staphylococcus aureus = experiment: Antibacterial activity against methicillin-resistant Staphylococcus aureus ATCC 43300 assessed as bacterial growth inhibition incubated for 24 to 48 hrs by broth microdilution method; assay type: functional; settings: time 24-48 hrs
How it was run: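 Broth microdilution per EUCAST with slight modification in cation-adjusted Mueller-Hinton broth; compounds from DMSO stocks (final DMSO ≤1.0% v/v), 0.98–500 μM; final inoculum about 5 × 10^5 CFU mL−1 from 16–24 h cultures; static incubation in dark, humidified air at 35 ± 2 °C; MIC read by eye at 24 and 48 h as lowest concentration without visible growth.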

[19] = tested on: Staphylococcus epidermidis; experiment: Antibacterial activity against Staphylococcus epidermidis ATCC 12228 assessed as bacterial growth inhibition incubated for 24 to 48 hrs by broth microdilution method; assay type: functional; settings: time 24-48 hrs
How it was run: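 Broth microdilution in cation-adjusted Mueller-Hinton broth, adapted from EUCAST. Compounds were tested at 0.98–500 μM with final DMSO ≤1.0% (v/v). Inoculum came from 16–24 h cultures, final ~5 × 10^5 CFU mL−1. Plates were incubated statically, dark and humidified, at 35 ± 2 °C. MIC was read by eye at 24 and 48 h as the lowest concentration with no visible growth.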

[20] = Hemolytic activity in human Red blood cells assessed as hemolysis rate incubated for 1 hr by absorbance based spectrophotometric analysis relative to control; assay type: toxicity, cell-based, Erythrocyte; settings: read-out: Activity; how it was run: as §5

Row | SMILES | MIC (Candida tropicalis [1]) | MIC (Aspergillus fumigatus) | MIC (Candida tropicalis [2]) | MIC (Candida parapsilosis [3]) | MIC (Mycobacterium kansasii [4]) | MIC (Candida albicans [5]) | MIC (Mycobacterium avium [6]) | MIC (Pichia kudriavzevii [7]) | MIC (Mycobacterium avium [8]) | MIC (Aspergillus flavus) | MIC [9] | MIC (Mycobacterium kansasii [10]) | MIC [11] | MIC [12] | MIC (Lichtheimia corymbifera) | MIC [13] | MIC (Candida parapsilosis [14]) | MIC (Candida albicans [15]) | MIC (Mycobacterium kansasii [16]) | MIC (Pichia kudriavzevii [17]) | further results
1 | C/C(=N\NC(=O)c1ccncc1)C(=O)Nc1ccccc1Oc1ccccc1 | > 500 µM | > 500 µM | > 500 µM | > 500 µM | 4 µM (≈ 1.5 µg/mL) | > 500 µM | ≥ 1000 µM | > 500 µM | ≥ 1000 µM | > 500 µM | 0.5 µM (≈ 0.187 µg/mL) | 8 µM (≈ 3 µg/mL) | > 500 µM | 0.25 µM (≈ 0.0936 µg/mL) | > 500 µM | > 500 µM | > 500 µM | > 500 µM | 16 µM (≈ 5.99 µg/mL) | > 500 µM | 
2 | C/C(=N\NC(=O)c1ccncc1)C(=O)Nc1ccc(Oc2ccccc2)cc1 | > 500 µM | > 500 µM | > 500 µM | > 500 µM | ≤ 1 µM | > 500 µM | 500 µM (≈ 187 µg/mL) | > 500 µM | 500 µM (≈ 187 µg/mL) | > 500 µM | 0.25 µM (≈ 0.0936 µg/mL) | ≤ 1 µM | > 500 µM | 0.25 µM (≈ 0.0936 µg/mL) | > 500 µM | > 500 µM | > 500 µM | > 500 µM | 2 µM (≈ 0.749 µg/mL) | > 500 µM | Activity [18]: Non-toxic
3 | C/C(=N\NC(=O)c1ccncc1)C(=O)NNC(=O)c1ccncc1 |  |  |  |  | 8 µM (≈ 2.61 µg/mL) |  | 500 µM (≈ 163 µg/mL) |  | 500 µM (≈ 163 µg/mL) |  | 0.5 µM (≈ 0.163 µg/mL) | 16 µM (≈ 5.22 µg/mL) |  | 0.25 µM (≈ 0.0816 µg/mL) |  |  |  |  | 16 µM (≈ 5.22 µg/mL) |  | MIC (Staphylococcus aureus): 500 µM (≈ 163 µg/mL); MIC [19]: 250 µM (≈ 81.6 µg/mL)
4 | COc1cnc(NS(=O)(=O)c2ccc(NC(=O)/C(C)=N/NC(=O)c3ccncc3)cc2)nc1 | > 500 µM | > 500 µM | > 500 µM | > 500 µM | 32 µM (≈ 15 µg/mL) | > 500 µM | ≥ 1000 µM | > 500 µM | ≥ 1000 µM | > 500 µM | 2 µM (≈ 0.939 µg/mL) | 32 µM (≈ 15 µg/mL) | > 500 µM | 2 µM (≈ 0.939 µg/mL) | > 500 µM | > 500 µM | > 500 µM | > 500 µM | 32 µM (≈ 15 µg/mL) | > 500 µM | 
5 | C/C(=N\NC(=O)c1ccncc1)C(=O)Nc1ccc(Oc2ccc(Cl)cc2)c(Cl)c1 | > 500 µM | > 500 µM | > 500 µM | > 500 µM | 32 µM (≈ 14.2 µg/mL) | > 500 µM | 500 µM (≈ 222 µg/mL) | > 500 µM | 500 µM (≈ 222 µg/mL) | > 500 µM | 0.5 µM (≈ 0.222 µg/mL) | 64 µM (≈ 28.4 µg/mL) | > 500 µM | 0.5 µM (≈ 0.222 µg/mL) | > 500 µM | > 500 µM | > 500 µM | > 500 µM | 64 µM (≈ 28.4 µg/mL) | > 500 µM | 
6 | C/C(=N\NC(=O)c1ccncc1)C(=O)Nc1ccc(-c2ccccc2)cc1 |  |  |  |  | 8 µM (≈ 2.87 µg/mL) |  | > 250 µM |  | > 250 µM |  | ≤ 0.25 µM | 8 µM (≈ 2.87 µg/mL) |  | ≤ 0.25 µM |  |  |  |  | 16 µM (≈ 5.73 µg/mL) |  | hemolysis at 1 h [20]: 0.01%
7 | C/C(=N\NC(=O)c1ccncc1)C(=O)Nc1ccc(Oc2ccc(Cl)cc2)cc1 | > 500 µM | > 500 µM | > 500 µM | > 500 µM | 1 µM (≈ 0.409 µg/mL) | > 500 µM | 500 µM (≈ 204 µg/mL) | > 500 µM | 500 µM (≈ 204 µg/mL) | > 500 µM | 0.5 µM (≈ 0.204 µg/mL) | 2 µM (≈ 0.818 µg/mL) | > 500 µM | 0.5 µM (≈ 0.204 µg/mL) | > 500 µM | > 500 µM | > 500 µM | > 500 µM | 4 µM (≈ 1.64 µg/mL) | > 500 µM | 
